# Screening results: PubChem, Broad Institute
# Wnt bcat act: activators of Wnt/beta-catenin signaling | AID 743398 | Wnt/beta-catenin reporter cell assay, activator, plate reader | activation, % at 9.35 µM | actives 1.2% (n = 300,000); in the data active means activation above about 30%, passing the limit was not always enough; inconclusive means no clear call, values can overlap the other calls
# ERAP1 HTS inh: blocks human ERAP1 aminopeptidase activity; Q9NZ08; recombinant ERAP1, Leu-AMC fluorescence, 60 min; inhibition, % at 10.7 µM; actives 0.15% (n = 340,000);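 active means mean replicate inhibition of at least 30%, or all replicates individually reaching that 30% level; inactive means mean below 30% and not every replicate reaching it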
# Target sequence (Q9NZ08 whole entry, looked up): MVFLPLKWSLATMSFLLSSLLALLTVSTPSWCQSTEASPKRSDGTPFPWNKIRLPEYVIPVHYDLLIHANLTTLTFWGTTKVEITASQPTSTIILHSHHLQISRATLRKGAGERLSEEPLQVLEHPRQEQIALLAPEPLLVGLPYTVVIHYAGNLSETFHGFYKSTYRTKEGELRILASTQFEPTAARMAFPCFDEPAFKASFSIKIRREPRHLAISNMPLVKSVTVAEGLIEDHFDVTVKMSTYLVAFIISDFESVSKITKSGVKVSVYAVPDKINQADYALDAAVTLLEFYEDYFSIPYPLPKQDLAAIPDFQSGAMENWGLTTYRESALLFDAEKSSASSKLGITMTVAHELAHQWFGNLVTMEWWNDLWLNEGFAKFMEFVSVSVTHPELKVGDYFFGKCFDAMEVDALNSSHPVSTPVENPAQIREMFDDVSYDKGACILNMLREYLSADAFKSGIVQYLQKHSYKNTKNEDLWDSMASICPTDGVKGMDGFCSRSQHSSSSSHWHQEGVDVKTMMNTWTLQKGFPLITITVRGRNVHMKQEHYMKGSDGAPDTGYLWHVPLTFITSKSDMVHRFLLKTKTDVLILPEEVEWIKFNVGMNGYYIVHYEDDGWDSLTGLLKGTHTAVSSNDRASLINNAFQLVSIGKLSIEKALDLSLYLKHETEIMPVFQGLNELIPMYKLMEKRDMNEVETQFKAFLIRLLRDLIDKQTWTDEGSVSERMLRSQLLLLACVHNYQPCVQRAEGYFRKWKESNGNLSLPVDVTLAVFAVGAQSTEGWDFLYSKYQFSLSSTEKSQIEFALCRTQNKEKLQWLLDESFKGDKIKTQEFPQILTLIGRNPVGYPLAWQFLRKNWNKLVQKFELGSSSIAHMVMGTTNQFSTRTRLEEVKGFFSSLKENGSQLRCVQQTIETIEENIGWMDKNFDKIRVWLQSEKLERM
# MITF TRPM1 HTS: increases MITF-driven TRPM1 promoter luciferase signal | activation, % at 12.5 µM | AID 588334 | actives 0.75% (n = 300,000) | SK-MEL-5 TRPM1-promoter luciferase, 24 h; % of positive control, neutral wells = 0;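 active means mean activation of at least 80% with every replicate also reaching 80%; inconclusive means mean reaches 80% but some replicate falls short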
# esBAF inh: blocks esBAF chromatin remodeling in mouse ES cells | Bmi1-luciferase knock-in reporter, 24 h; 100% = twice the neutral-well signal | reporter increase, % at 12.5 µM | actives 2% (n = 350,000) | AID 602393; in the data active means activation above about 40%; inconclusive means no clear call, values can overlap the other calls;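 further: a rise in the Bmi1 reporter signal indicates esBAF inhibition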
# HIV Env fusion: inhibitors of HIV Env-mediated cell fusion; HeLa-JRFL Env/CEM21 cell fusion, luciferase; inhibition, % at 12.3 µM; actives 1.1% (n = 360,000); AID 651610;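 active means mean replicate inhibition score of at least 50 and every replicate individually at or above 50; inconclusive means only one of the two criteria met; inactive means mean below 50 and not all replicates reaching 50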
# Cneo AK release: Cryptococcus neoformans lysis via adenylate kinase release | C. neoformans lysis, adenylate kinase release luminescence, 4 h; normalised: neutral wells 0, clomiphene wells 100 | actives 0.2% (n = 360,000) | lysis activity, % at 15 µM;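 active means mean lysis activity across replicates of at least 80%, whatever share of replicates individually reach that level; inactive means mean lysis activity below 80%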
#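 read-out = cell lysis signal | test system = log-phase Cryptococcus neoformans yeast cells | input = cells at 5 × 10^6 per mL | medium = fresh YPD growth medium | signal = luminescent adenylate kinase detection reagent | timing = 4 h at 37 °C static, read 1 h later | dosing = single dose | controls = Clomiphene as positive lysis control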
# A number is an active result; – = inactive; ? = inconclusive; · = no result given. In the library only some 3.5% were active in any assay of this set; here they are far more common.
SMILES,Wnt bcat act,ERAP1 HTS inh,MITF TRPM1 HTS,esBAF inh,HIV Env fusion,Cneo AK release
O=C(c1ccc2c(c1)OCO2)N1CCCCN2[C@H](C1)[C@H](c1ccc(-c3ccccc3)cc1)[C@@H]2CO,·,–,·,·,·,–
CC(C)C[C@H](NC(=O)c1nc[nH]c1C(=O)NCC(=O)OC(C)(C)C)C(=O)OC(C)(C)C,–,–,–,–,–,–
O=C(C[C@H]1CC[C@H]2[C@@H](COC[C@H](O)CN2Cc2cccc(Cl)c2)O1)Nc1nccs1,·,–,·,–,–,114.5
Clc1ccccc1-c1nnc(-c2cccs2)o1,–,–,–,46,–,–
CCC(C)c1ccc(NC(=O)Nc2cccnc2)cc1 (centres undefined),–,–,111.1,60.7,–,–
CC(=O)Nc1cc(F)c2c(c1F)Cc1cc(F)ccc1-2,–,–,–,103,–,–
C[C@@H]1CCCCO[C@@H](CN(C)Cc2ccc(Cl)c(Cl)c2)[C@@H](C)CN([C@@H](C)CO)C(=O)c2cc(NC(=O)Cc3ccccc3)ccc2O1,·,–,·,–,–,–
C[C@@H]1CCCCO[C@@H](CN(C)C(=O)Nc2ccc3c(c2)OCO3)[C@H](C)CN([C@H](C)CO)C(=O)c2cc(NS(C)(=O)=O)ccc2O1,·,–,·,–,–,–
CCCCN(C(=O)c1cc(S(=O)(=O)N2CCCCCC2)ccc1OC)c1ccccc1,–,–,–,–,93,–
CN1C(=O)c2cc(NC(=O)c3ccc(Cl)cc3)ccc2OC[C@H]2O[C@H](CC(=O)O)CC[C@@H]21,·,·,·,–,–,·
O=C(Cn1cc(C(F)(F)F)cc(Cl)c1=O)NCCc1ccc(Cl)cc1Cl,–,–,–,·,–,·
O=C(O)c1ccccc1SCc1csc(-c2ccccc2)n1,–,–,–,46.7,–,–
CC[n+]1c(/C=C2\Sc3ccccc3N2C)ccc2cccc(C)c21,–,·,–,·,76.5,–
O=C(Nc1nccs1)c1ccc(NC(=O)c2ccco2)cc1,·,·,–,50,–,–
CCc1noc(C)c1C(=O)N(CCOC)c1c(N)n(CC(C)C)c(=O)[nH]c1=O,–,95,–,–,–,–
CCCc1[nH]nc2c1C(Cc1ccccc1)C(C#N)=C(N)O2 (centres undefined),–,·,–,–,63.7,–
CCOC(=O)C1CCN(C(=O)c2cc(COc3ccc(OC)c4ccccc34)on2)CC1,40,–,–,57,–,–
CCCCC(=O)Nc1cc2nn(-c3ccc(OC)cc3)nc2cc1C,–,–,–,41.5,·,–
O=C(Nc1ccccn1)c1sc2cc([N+](=O)[O-])ccc2c1Cl,–,–,·,42,–,–
COc1ccccc1-c1ccc([C@@H]2[C@@H](C#N)N(C(=O)NC3CCCC3)[C@@H]2CO)cc1,·,–,·,·,·,·
COc1ccc(NC(=O)CN(C)C(=O)C2(c3ccccc3)CCCC2)cc1,–,–,–,55,–,–
CCOc1ccc(NC(=S)NC(=O)c2ccco2)cc1,–,–,89.3,?,–,–
N#C/C(=C\c1ccc(N2CCCCC2)o1)C(=O)Nc1cccc(Br)c1,37.9,·,–,·,–,·
CN1CCSc2ccc(C(=O)NCc3cccc(F)c3)cc21,–,–,·,–,–,–
Cc1cccc(-n2cnc(C(=O)NC3CCCCCC3)c2)n1,·,·,?,68,·,–
SMILES,Wnt bcat act,ERAP1 HTS inh,MITF TRPM1 HTS,esBAF inh,HIV Env fusion,Cneo AK release
O=C(N[C@H]1CC[C@@H](CC(=O)N2CCOCC2)O[C@H]1CO)c1ccccn1,·,–,·,–,·,–
COc1ccc(-c2coc3c(C(=O)NCc4cccs4)cccc23)c(C)c1,–,–,·,–,–,–
CCCNC(=O)C[C@@H]1CC[C@@H]2[C@H](COc3ccc(NC(=O)c4ccccc4)cc3C(=O)N2C)O1,·,–,·,–,–,–
O=C(C[C@H]1C[C@H]2c3cc(NC(=O)C4CCC4)ccc3O[C@H]2[C@H](CO)O1)NCc1cccc(F)c1,·,–,·,–,–,–
Cc1cccc(C(=O)Oc2ccc(/C=N/NC(=O)c3cc(O)cc(O)c3)cc2)c1,–,–,–,–,–,–
O=C(O)c1cccc(N/N=C/c2sc(N3CCOCC3)nc2-c2ccccc2)c1,·,·,–,48,·,–
O=C(O)c1ccc(-c2nc(-c3ccccc3)c(-c3ccccc3)[nH]2)cc1,–,–,–,·,–,·
Cc1ccc(C2=CSC3=NNC4(CCCCC4)NN23)cc1,–,–,–,65.8,–,–
Clc1cccc(-c2cc3nc(NCCOc4ccccc4)ccn3n2)c1,–,–,·,57,–,–
CC1CCC(C(C)C)C(=O)/C1=C/c1ccc(N)cc1 (centres undefined),53,–,112,59,–,–
O=C(N/N=C/c1ccc(OC(=O)c2ccccc2)cc1)c1cccc(O)c1,46.9,–,–,·,–,·
O=C(Nc1nccs1)c1ccc(-c2cccc([N+](=O)[O-])c2)o1,60,–,–,67,–,–
O=C(Nc1nccs1)OCc1ccccc1,34,·,·,·,–,–
O=C(NC(=S)Nc1ccc(N2CCOCC2)cc1)c1ccccc1,–,–,–,52.7,–,–
CCC1([N+](=O)[O-])COC(C=Cc2ccccc2)OC1 (centres undefined),–,–,–,54.0,·,–
CC(C)/C=C1\CCc2c([nH]c3ccccc23)C1=O,–,–,–,·,–,·
O=C(NCCCNC(=O)c1ccc(Cl)cc1Cl)c1ccccn1,–,–,–,–,–,–
CCOC(=O)[C@@H](C)NS(=O)(=O)N(Cc1ccccc1)[C@H](C(=O)OC)C(C)C,–,–,–,–,–,–
COc1ccccc1CNC(=O)C[C@@H]1C[C@@H]2c3cc(NC(=O)Nc4ccccc4F)ccc3O[C@@H]2[C@H](CO)O1,·,–,·,–,–,103
COc1ccc(-c2cc3nc4n(c(=O)c3s2)CCCCC4)cc1,37,–,·,–,–,·
CCCNC(=O)C[C@H]1CC[C@H]2[C@@H](COc3ccc(NC(=O)c4ccno4)cc3C(=O)N2C)O1,·,–,·,–,–,–
C[C@H](CO)N1C[C@H](C)[C@H](CN(C)C(=O)Nc2ccc3c(c2)OCO3)OCCCC[C@H](C)Oc2ccc(NS(=O)(=O)c3ccccc3)cc2C1=O,·,–,·,–,–,–
O=C(NC1CCCC1)N[C@@H]1C=C[C@H](CC(=O)N2CCOCC2)O[C@H]1CO,·,–,·,–,–,–
Cc1nc2ncnn2c(N2CCCC(C(=O)Nc3ccc4c(c3)CCC4)C2)c1C (centres undefined),·,·,–,–,78,–
CC1CCCN(C(=O)COC(=O)c2n[nH]c3ccccc23)C1 (centres undefined),·,·,?,70,·,–
C[C@@H]1CN([C@H](C)CO)C(=O)c2cccc(NC(=O)C3CCCCC3)c2O[C@@H]1CN(C)C(=O)Nc1ccccc1,·,–,·,–,·,–
COCC(=O)Nc1ccc2c(c1)OC[C@@H](C)N(C(=O)C1CCCC1)C[C@@H](C)[C@H](OC)CN(C)C2=O,·,·,·,–,–,–
CCOc1ccc2nc(SCC(=O)NC3CC3)sc2c1,–,–,–,–,–,–
O=C(Nc1cccc(Cl)c1)NC1CC2CCC1C2 (centres undefined),–,–,–,50,–,–
